Values after ≈ are worked out from the molar mass of the structure shown.
Legend:
Candida albicans [1] = assay: Antifungal activity against Candida albicans ATCC 36082 by broth microdilution assay; format: functional
Nakaseomyces glabratus = assay: Antifungal activity against Candida glabrata ATCC 34138 by broth microdilution assay; format: functional
Pichia kudriavzevii = assay: Antifungal activity against Candida krusei ATCC 6528 by broth microdilution assay; format: functional
Clavispora lusitaniae = assay: Antifungal activity against Candida lusitaniae ATCC 42720 by broth microdilution assay; format: functional
Candida tropicalis = assay: Antifungal activity against Candida tropicalis ATCC 750 by broth microdilution assay; format: functional
Candida parapsilosis = assay: Antifungal activity against Candida parapsilosis ATCC 21019 by broth microdilution assay; format: functional; conditions: Lodderomyces parapsilosis
Aspergillus fumigatus = assay: Antifungal activity against Aspergillus fumigatus ATCC 16424 by broth microdilution assay; format: functional
Aspergillus flavus = assay: Antifungal activity against Aspergillus flavus ATCC MYA-1004 by broth microdilution assay; format: functional
Aspergillus terreus = assay: Antifungal activity against Aspergillus terreus ATCC 28301 by broth microdilution assay; format: functional
Aspergillus niger = assay: Antifungal activity against Aspergillus niger ATCC 9042 by broth microdilution assay; format: functional
HepG2 [2] = assay: Cytotoxicity against human HepG2 cells at 50 uM by neutral red uptake assay; format: functional
Cryptococcus neoformans = assay: Antifungal activity against Cryptococcus neoformans ATCC 24065 by broth microdilution assay
HepG2 [3] = assay: Cytotoxicity against human HepG2 cells by neutral red uptake assay; format: functional
Summary of the method: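 Human hepatoma HepG2 cells; neutral red uptake read-out following a previously described protocol; the value is the CC50 (concentration giving half-maximal cytotoxicity); ketoconazole served as reference agent.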

Candida albicans [4] = assay: Antifungal activity against systemic Candida albicans ATCC 36082 infection model in ICR mouse assessed as survival at 20 mg/kg, po; format: functional
Summary of the method: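 C. albicans ATCC 36082 given systemically, about 5 × 10⁵ cells per animal. Oral dosing at 20 mg/kg once daily started 2 h post-infection and continued for 7 consecutive days. Read-out was mean survival days, compared against an untreated infected control group.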

Structure (SMILES) | MIC80 (Candida albicans [1]) [µg/mL] | MIC80 (Nakaseomyces glabratus) [µg/mL] | MIC80 (Pichia kudriavzevii) [µg/mL] | MIC80 (Clavispora lusitaniae) [µg/mL] | MIC80 (Candida tropicalis) [µg/mL] | MIC80 (Candida parapsilosis) [µg/mL] | MIC80 (Aspergillus fumigatus) [µg/mL] | MIC80 (Aspergillus flavus) [µg/mL] | MIC80 (Aspergillus terreus) [µg/mL] | MIC80 (Aspergillus niger) [µg/mL] | inhibition at 50 µM (HepG2 [2]) [%] | MIC80 (Cryptococcus neoformans) [µg/mL] | CC50 (HepG2 [3]) [µM] | Survival (Candida albicans [4]) [days]
Cc1nn([C@H](C)[C@](O)(Cn2cncn2)c2ccc(F)cc2F)c2ccc(C(F)(F)F)cc12 | ≤ 0.015 | 8 (≈ 17.7 µM) | 4 (≈ 8.86 µM) | 0.25 (≈ 0.554 µM) | > 8 | 1 (≈ 2.22 µM) | > 16 | > 16 | > 16 | > 16 | 2.9 | 1 (≈ 2.22 µM) | – | –
C[C@@H](n1ncc2ccccc21)[C@](O)(Cn1cncn1)c1ccc(F)cc1F | ≤ 0.015 | 2 (≈ 5.41 µM) | 0.5 (≈ 1.35 µM) | 0.063 (≈ 0.171 µM) | 0.125 (≈ 0.338 µM) | 0.063 (≈ 0.171 µM) | 2 (≈ 5.41 µM) | 1 (≈ 2.71 µM) | 2 (≈ 5.41 µM) | 4 (≈ 10.8 µM) | – | 0.063 (≈ 0.171 µM) | 599 | 7.2
Cc1nn([C@H](C)[C@](O)(Cn2cncn2)c2ccc(F)cc2F)c2cccc(F)c12 | ≤ 0.015 | 8 (≈ 19.9 µM) | 1 (≈ 2.49 µM) | 0.125 (≈ 0.311 µM) | 1 (≈ 2.49 µM) | 0.25 (≈ 0.623 µM) | 16 (≈ 39.9 µM) | > 16 | > 16 | > 16 | 8.1 | 0.125 (≈ 0.311 µM) | – | –
C[C@@H](n1cc2cc(F)ccc2n1)[C@](O)(Cn1cncn1)c1ccc(F)cc1F | ≤ 0.015 | 4 (≈ 10.3 µM) | 0.5 (≈ 1.29 µM) | ≤ 0.015 | 0.125 (≈ 0.323 µM) | 0.031 (≈ 0.08 µM) | 0.25 (≈ 0.645 µM) | 0.5 (≈ 1.29 µM) | 0.5 (≈ 1.29 µM) | 1 (≈ 2.58 µM) | – | 0.063 (≈ 0.163 µM) | – | –
C[C@@H](c1ncncc1F)[C@](O)(Cn1cncn1)c1ccc(F)cc1F [VORICONAZOLE] | ≤ 0.015 | 4 (≈ 11.5 µM) | 1 (≈ 2.86 µM) | 0.063 (≈ 0.18 µM) | 0.25 (≈ 0.716 µM) | 0.25 (≈ 0.716 µM) | 0.25 (≈ 0.716 µM) | 0.5 (≈ 1.43 µM) | 1 (≈ 2.86 µM) | 1 (≈ 2.86 µM) | – | 0.125 (≈ 0.358 µM) | – | –
C[C@@H](n1cc2ccc([N+](=O)[O-])cc2n1)[C@](O)(Cn1cncn1)c1ccc(F)cc1F | 0.063 (≈ 0.152 µM) | > 8 | > 8 | 0.5 (≈ 1.21 µM) | 8 (≈ 19.3 µM) | 0.25 (≈ 0.603 µM) | 32 (≈ 77.2 µM) | 32 (≈ 77.2 µM) | 128 (≈ 309 µM) | 64 (≈ 154 µM) | – | 0.5 (≈ 1.21 µM) | – | –
CC(=O)N1CCN(c2ccc(OCC3COC(Cn4ccnc4)(c4ccc(Cl)cc4Cl)O3)cc2)CC1 (configuration not stated) [KETOCONAZOLE] | – | 4 (≈ 7.53 µM) | – | – | – | – | – | – | – | – | – | – | 51 | –
C[C@@H](n1ncc2cc([N+](=O)[O-])ccc21)[C@](O)(Cn1cncn1)c1ccc(F)cc1F | ≤ 0.015 | 4 (≈ 9.65 µM) | 0.25 (≈ 0.603 µM) | ≤ 0.015 | 0.031 (≈ 0.0748 µM) | 0.031 (≈ 0.0748 µM) | 1 (≈ 2.41 µM) | 1 (≈ 2.41 µM) | 2 (≈ 4.83 µM) | 2 (≈ 4.83 µM) | – | 0.063 (≈ 0.152 µM) | – | 12.4
C[C@@H](n1cc2cc(Cl)ccc2n1)[C@](O)(Cn1cncn1)c1ccc(F)cc1F | ≤ 0.015 | 4 (≈ 9.91 µM) | 0.125 (≈ 0.31 µM) | ≤ 0.015 | 0.031 (≈ 0.0768 µM) | ≤ 0.015 | 0.25 (≈ 0.619 µM) | 0.5 (≈ 1.24 µM) | 0.5 (≈ 1.24 µM) | 1 (≈ 2.48 µM) | – | 0.015 (≈ 0.0371 µM) | – | –
C[C@@H](n1cc2c([N+](=O)[O-])cccc2n1)[C@](O)(Cn1cncn1)c1ccc(F)cc1F | ≤ 0.015 | > 8 | 4 (≈ 9.65 µM) | 0.125 (≈ 0.302 µM) | 1 (≈ 2.41 µM) | 0.25 (≈ 0.603 µM) | 1 (≈ 2.41 µM) | 2 (≈ 4.83 µM) | 1 (≈ 2.41 µM) | 4 (≈ 9.65 µM) | – | 0.063 (≈ 0.152 µM) | – | –
C[C@@H](n1ncc2cc(Br)ccc21)[C@](O)(Cn1cncn1)c1ccc(F)cc1F | ≤ 0.015 | 4 (≈ 8.92 µM) | 2 (≈ 4.46 µM) | ≤ 0.015 | 1 (≈ 2.23 µM) | 0.125 (≈ 0.279 µM) | 2 (≈ 4.46 µM) | 4 (≈ 8.92 µM) | 4 (≈ 8.92 µM) | 4 (≈ 8.92 µM) | – | ≤ 0.015 | – | –
C[C@@H](n1cc2cc(Br)ccc2n1)[C@](O)(Cn1cncn1)c1ccc(F)cc1F | ≤ 0.015 | 2 (≈ 4.46 µM) | 0.125 (≈ 0.279 µM) | ≤ 0.015 | ≤ 0.015 | ≤ 0.015 | 0.25 (≈ 0.558 µM) | 0.5 (≈ 1.12 µM) | 0.5 (≈ 1.12 µM) | 1 (≈ 2.23 µM) | – | ≤ 0.015 | 141 | 13.5
C[C@@H](n1ncc2cc(Cl)ccc21)[C@](O)(Cn1cncn1)c1ccc(F)cc1F | ≤ 0.015 | 4 (≈ 9.91 µM) | 2 (≈ 4.95 µM) | ≤ 0.015 | 0.5 (≈ 1.24 µM) | 0.125 (≈ 0.31 µM) | 2 (≈ 4.95 µM) | 4 (≈ 9.91 µM) | 4 (≈ 9.91 µM) | 8 (≈ 19.8 µM) | – | 0.031 (≈ 0.0768 µM) | – | –
C[C@@H](n1cnc2cc(Cl)ccc2c1=O)[C@](O)(Cn1cncn1)c1ccc(F)cc1F [ALBACONAZOLE] | ≤ 0.015 | 8 (≈ 18.5 µM) | 0.25 (≈ 0.579 µM) | ≤ 0.015 | 0.031 (≈ 0.0718 µM) | ≤ 0.015 | 0.5 (≈ 1.16 µM) | 0.5 (≈ 1.16 µM) | 1 (≈ 2.32 µM) | 2 (≈ 4.63 µM) | – | ≤ 0.015 | – | –

— ChEMBL document CHEMBL1139935, “Discovery of novel indazole-linked triazoles as antifungal agents” (2007)
